In brackets after ≈: the same amount, converted by molar mass.
Test system: Mycobacterium tuberculosis
Test: Antimycobacterial activity against Mycobacterium tuberculosis H37Rv at 1 ug/ml after 6 weeks
Type: functional
Summary of the method: (§1)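 Lowenstein–Jensen slope method. Compounds dissolved in DMSO, diluted in DMSO, and an aliquot mixed into L.J. medium at 0.8 mL per 7.2 mL. Slopes set and sterilised at 75–80 °C for 3 days. M. tuberculosis H37Rv suspended with glass beads in sterile water and inoculated by 3 mm nichrome loop. DMSO-only and compound-free media served as controls.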

| SMILES | Activity |
| --- | --- |
| Clc1ccc(-c2coc(-c3cccc(Oc4ccccc4)c3)n2)cc1 | 100% |
| S=c1[nH]nc(-c2cccc(Oc3ccccc3)c2)n1-c1ccccc1 | 100% |
| S=c1[nH]nc(-c2ccc(Oc3ccccc3)cc2)n1-c1ccccc1 | 100% |
| S=c1[nH]nc(-c2ccc(Oc3ccccc3)cc2)o1 | 100% |
| S=c1[nH]nc(-c2ccccc2Oc2ccccc2)o1 | 100% |
| S=c1[nH]nc(-c2ccccc2Oc2ccccc2)n1-c1ccccc1 | 100% |
| c1ccc(Oc2cccc(-c3nc(-c4ccccc4)co3)c2)cc1 | 100% |
| Oc1cc(Cl)ccc1Oc1ccc(Cl)cc1Cl [TRICLOSAN] | 100% |
| S=c1[nH]nc(-c2cccc(Oc3ccccc3)c2)o1 | 100% |
| O=C(c1ccccc1)N1N=C(c2ccccn2)CC1c1ccc(Oc2ccccc2)cc1 (centres undefined) | 100% |
| COc1ccc(-c2coc(-c3cccc(Oc4ccccc4)c3)n2)cc1 | 100% |

Test system: Mycobacterium tuberculosis
Test: Antimycobacterial activity against Mycobacterium tuberculosis H37Rv after 6 weeks
Type: functional
Summary of the method: as §1

| SMILES | MIC |
| --- | --- |
| CO[C@H]1/C=C/O[C@@]2(C)Oc3c(C)c(O)c4c(O)c(c(/C=N/N5CCN(C)CC5)c(O)c4c3C2=O)NC(=O)/C(C)=C\C=C\[C@H](C)[C@H](O)[C@@H](C)[C@@H](O)[C@@H](C)[C@H](OC(C)=O)[C@@H]1C [RIFAMPIN] | 0.06 µg/mL (≈ 0.0729 µM) |
| NNC(=O)c1ccncc1 [ISONIAZID] | 0.01 µg/mL (≈ 0.0729 µM) |
| Oc1cc(Cl)ccc1Oc1ccc(Cl)cc1Cl [TRICLOSAN] | 5 µg/mL (≈ 17.3 µM) |

— ChEMBL document CHEMBL1158336, “Synthesis, antitubercular activity and docking study of novel cyclic azole substituted diphenyl ether derivatives” (2009)
